11 compounds from ChEMBL document CHEMBL3286255, “Rational design and synthesis of novel thiazolidin-4-ones as non-nucleoside HIV-1 reverse transcriptase inhibitors” (Bioorg Med Chem, 2014) can be followed below.

By inhibition is commonly meant the change of the read-out against control, counted positive when it falls. The term CC50 denotes the concentration at which the toxic effect on the cells reaches its halfway point. What is called EC50 is the concentration that produces a half-maximal response.

For data set [1], the system named is Human immunodeficiency virus. In words: Inhibition of HIV reverse transcriptase at 100 ug/ml after 1 hr by ELISA relative to control. The method in brief:
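Kit ELISA for HIV RT. Template/primer, biotin- and DIG-labelled dNTPs and RT enzyme in lysis buffer incubated 1 h at 37 °C. Product captured on streptavidin, detected with anti-DIG-peroxidase and ABTS substrate, and read at 405 nm. Percent inhibition calculated against a no-inhibitor sample.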
A general note: An ELISA detects its analyte on a solid surface through an enzyme-linked reagent.

The nature of data set [2]: Cytotoxicity against human TZM-bl cells after 48 hrs by MTT assay. It counts as cell-based. The method in brief:
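TZM-bl cells seeded 1×10^4/well and left overnight at 37 °C, 5% CO2. Medium then replaced with a two-fold dilution series of compound in quadruplicate. […] Mean of three independent assays.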

Data set [3] is described as follows: Selectivity index, ratio of CC50 for human TZM-bl cells to EC50 for X4 tropic Human immunodeficiency virus 1 3B subtype B. In kind it is toxicity, cell-based. Conditions: read-out: Ratio CC50/EC50; call rule not given here.
The test system of data set [4] is Human immunodeficiency virus 1. In words: Antiviral activity against R5 tropic Human immunodeficiency virus 1 ADA5 subtype B infected in human TZM-bl cells assessed as reduction in virus-induced cytopathic effect after 48 hrs by luminescence assay. In kind it is functional, organism-based. The method, boiled down:
(§1)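 TZM-bl cells (HeLa-derived; CD4, CXCR4, CCR5; LTR-driven luciferase) seeded 1×10^4/well, left overnight at 37 °C, 5% CO2, then infected with 400 TCID50 virus for 2 h. Serial compound dilutions added in duplicate, only at levels giving >50% viability. […] Mean of two independent assays; nevirapine as positive control.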

Data set [5] is described as follows: Selectivity index, ratio of CC50 for human TZM-bl cells to EC50 for R5 tropic Human immunodeficiency virus 1 ADA5 subtype B. It counts as toxicity, cell-based. Conditions: read-out: Ratio CC50/EC50.
Data set [6] concerns Human immunodeficiency virus 1. In words: Antiviral activity against X4 tropic Human immunodeficiency virus 1 3B subtype B infected in human TZM-bl cells assessed as reduction in virus-induced cytopathic effect after 48 hrs by luminescence assay. It counts as functional, organism-based. The method in brief: as §1
(In general: Protection from cytopathic effect is a common read-out in antiviral testing.)

The test system of data set [7] is Human immunodeficiency virus 1. In words: Antiviral activity against R5 tropic Human immunodeficiency virus 1 VB59 subtype C infected in human TZM-bl cells assessed as reduction in virus-induced cytopathic effect after 48 hrs by luminescence assay. It counts as functional, organism-based. The method in brief:
as §1

Data set [8] has as its system Human immunodeficiency virus 1. In words: Antiviral activity against X4 tropic Human immunodeficiency virus 1 UG070 subtype D infected in human TZM-bl cells assessed as reduction in virus-induced cytopathic effect after 48 hrs by luminescence assay. It counts as functional, organism-based. The method, boiled down:
as §1

Data set [9] is described as follows: Selectivity index, ratio of CC50 for human TZM-bl cells to EC50 for R5 tropic Human immunodeficiency virus 1 VB59 subtype C. Particulars: read-out: Ratio CC50/EC50. It counts as toxicity, cell-based.
Data set [10] can be described thus: Selectivity index, ratio of CC50 for human TZM-bl cells to EC50 for X4 tropic Human immunodeficiency virus 1 UG070 subtype D. Conditions: read-out: Ratio CC50/EC50. In kind it is toxicity, cell-based.
Where [11] appears, read: Human immunodeficiency virus 1, ADA5 subtype B, TZM-bl, 48 h, read-out: EC50.
Setting [12] is: Human immunodeficiency virus 1, 3B subtype B, TZM-bl, 48 h, read-out: EC50.
Where [13] appears, read: Human immunodeficiency virus 1, VB59 subtype C, TZM-bl, 48 h, read-out: EC50.

In data set [1], `O=C1CSC(c2c(Cl)cccc2Cl)N1c1ncnc2[nH]cnc12` (centres undefined) displayed an inhibition of 50.2%. This compound returned a CC50 at 48 h in [2] of 13.1 µM. Further, the figures for the selectivity ratio in data set [3] and in [5] were 1.1 and 1.11, respectively. Moreover, the EC50 in data set [4] (setting [11]) was determined as 11.7 µM; in data set [6] (setting [12]), 11.8 µM.

With `Cc1cc(C)nc(N2C(=O)CSC2c2ccc(C#N)cc2)n1` (centres undefined), the inhibition in data set [1] worked out at 41.5%. In [2], this compound registered a 50% cytotoxic concentration (CC50) at 48 h of 113 µM. Moreover, the selectivity ratio in data set [3] turned out to be 0.97; in [5] it was 1.13. Besides, the EC50 in data set [4] (setting [11]) was 99.3 µM; in data set [6] (setting [12]) it was 115 µM; in data set [7] (tzm-bl), “Not Active”; in [8] (tzm-bl), “Not Active”.

The compound `Cc1ccc(S(=O)(=O)NN2C(=O)CSC2c2c(Cl)cccc2Cl)cc1` (centres undefined) yielded an inhibition in [1] of 57.9%. In data set [2], the midpoint of cytotoxicity, the CC50 at 48 h, lay at 75.7 µM. For the same compound, the figures for the selectivity ratio in data set [3] and in data set [5] were 2.57 and 16.6, respectively. The half-maximal effective concentration (EC50) was 4.55 µM in data set [4] (setting [11]), 29.4 µM in [6] (setting [12]), “Not Active” in data set [7] (tzm-bl) and “Not Active” in data set [8] (tzm-bl).

As for `O=C(NN1C(=O)CSC1c1c(F)cccc1Cl)c1ccncc1` (centres undefined), in data set [1], the inhibition amounted to 81.7%. In data set [2], this compound gave a CC50 at 48 h of 105 µM. Also, the EC50 result in data set [4] (tzm-bl) and in [6] (tzm-bl) was “Not Active” in each case.

Compound `Cc1cc(N2C(=O)CSC2c2c(Cl)cccc2[N+](=O)[O-])nc(C)c1Br` (centres undefined) gave an inhibition in data set [1] of 77.8%.

In the case of `O=C(NN1C(=O)CSC1c1c(Cl)cccc1Cl)c1ccncc1` (centres undefined), the inhibition in data set [1] amounted to 18.9%. In data set [2], this compound registered a CC50 at 48 h of 170 µM. The selectivity ratio was 4.64 in data set [3], 17.5 in [5] and 6.47 in data set [9]. The 50% effective concentration (EC50) is 9.72 µM in data set [4] (setting [11]), 36.7 µM in [6] (setting [12]), 26.3 µM in [7] (setting [13]) and “Not Active” in data set [8] (tzm-bl).

Turning to `Cc1cc(N2C(=O)CSC2c2ccc(C#N)cc2)nc(C)c1Br` (centres undefined), the inhibition in data set [1] amounted to 37.5%. Moreover, the CC50 at 48 h in data set [2] stood at 43.8 µM. Also, the half-maximal effective concentration (EC50) was 39.1 µM in data set [4] (setting [11]) and “Not Active” in [6] (tzm-bl). Also, the selectivity ratio in data set [5] was 1.11.

For `COc1cc(OC)nc(N2C(=O)CSC2c2ccc(C#N)cc2)n1` (centres undefined), the inhibition in [1] was 12.2%. For the same compound, the CC50 at 48 h in [2] stood at 86.5 µM. In addition, the selectivity ratio came to 1.27 in [3] and 1.51 in [5]. The concentration for a half-maximal effect (EC50) in [4] (setting [11]) was 57 µM; in data set [6] (setting [12]), 68 µM; in data set [7] (tzm-bl), “Not Active”; in data set [8] (tzm-bl), “Not Active”.

`Cc1cc(N2C(=O)CSC2c2ccc(C#N)cc2)no1` (centres undefined): in data set [1], the inhibition was 27.6%. This compound came in with a CC50 at 48 h in data set [2] of 140 µM. Besides, the selectivity ratio in data set [3] amounted to 1.57; in data set [5] it was 1.72; in data set [9] it was 2.04. Besides, the concentration for a half-maximal effect (EC50) in data set [4] (setting [11]) was 81.1 µM; in [6] (setting [12]) it was 88.7 µM; in data set [7] (setting [13]) it was 68.7 µM.

Consider `Cc1ccnc(N2C(=O)CSC2c2ccc(C#N)cc2)n1` (centres undefined), for which the inhibition in data set [1] turned out to be 43.5%. Further, it took 121 µM to reach half-maximal cytotoxicity in data set [2] (CC50 at 48 h). For the same compound, the figures for the selectivity ratio in [3] and in data set [5] were 1.41 and 2.2, respectively. For the same compound, the EC50 in [4] (setting [11]) was 55 µM; in [6] (setting [12]) it was 85.7 µM; in [7] (tzm-bl) it was “Not Active”; in data set [8] (tzm-bl), “Not Active”.

In data set [1], `Cc1cccc(C)c1C1SCC(=O)N1NC(=O)c1ccncc1` (centres undefined) registered an inhibition of 14.2%. In data set [2], this compound returned a CC50 at 48 h of 43.4 µM. For the same compound, the results for the selectivity ratio in data set [3], in data set [10] and in [5] were 1.47, 1.11 and 2.29, respectively. Further, the half-maximal effective concentration (EC50) in data set [4] (setting [11]) was 18.9 µM; in [6] (setting [12]), 29.4 µM; in [7] (tzm-bl) it was “Not Active”; in data set [8] (Human immunodeficiency virus 1, UG070 subtype D, TZM-bl, 48 h, read-out: EC50) it was 38.8 µM.
